In ChEMBL document CHEMBL3046780, “Syntheses and herbicidal activity of new triazolopyrimidine-2-sulfonamides as acetohydroxyacid synthase inhibitor” (Bioorg Med Chem, 2010):

Tests used:
[1] = tested on: Eclipta prostrata; assay: Post-emergence herbicidal activity against Eclipta prostrata assessed as growth inhibition at 37.5 g ai/ha measured 15 days post compound treatment under green house conditions; format: functional; conditions: 360 h, read-out: GI
How it was run: (§1)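 Compounds formulated as 100 g/L emulsifiable concentrate (DMF solvent, Tween-80 emulsifier), diluted with water, sprayed post-emergence on pot-grown weeds in clay soil (pH 6.5, 1.6% organic matter). Seeds sown 1-3 cm deep, grown at 15-30 °C. Dicots were treated at the 2-leaf stage and monocots at the 1-leaf stage. Untreated and DMF-treated controls were included. Injury was rated visually 15 days after treatment.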

[2] = tested on: Poa annua; assay: Post-emergence herbicidal activity against Poa annua assessed as growth inhibition at 150 g ai/ha measured 15 days post compound treatment under green house conditions; format: functional; conditions: 360 h, read-out: GI; how it was run: as §1
[3] = tested on: Amaranthus retroflexus; assay: Post-emergence herbicidal activity against Amaranthus retroflexus assessed as growth inhibition at 150 g ai/ha measured 15 days post compound treatment under green house conditions; format: functional; conditions: 360 h, read-out: GI; how it was run: as §1
[4] = tested on: Rumex acetosa; assay: Post-emergence herbicidal activity against Rumex acetosa assessed as growth inhibition at 37.5 g ai/ha measured 15 days post compound treatment under green house conditions; format: functional; conditions: 360 h, read-out: GI; how it was run: as §1
[5] = tested on: Chenopodium album; assay: Post-emergence herbicidal activity against Chenopodium album assessed as growth inhibition at 150 g ai/ha measured 15 days post compound treatment under green house conditions; format: functional; conditions: 360 h, read-out: GI; how it was run: as §1
[6] = tested on: Amaranthus retroflexus; assay: Post-emergence herbicidal activity against Amaranthus retroflexus assessed as growth inhibition at 37.5 g ai/ha measured 15 days post compound treatment under green house conditions; format: functional; conditions: 360 h, read-out: GI; how it was run: as §1
[7] = tested on: Eclipta prostrata; assay: Post-emergence herbicidal activity against Eclipta prostrata assessed as growth inhibition at 150 g ai/ha measured 15 days post compound treatment under green house conditions; format: functional; conditions: 360 h, read-out: GI; how it was run: as §1
[8] = tested on: Galium aparine; assay: Post-emergence herbicidal activity against Galium aparine assessed as growth inhibition at 75 g ai/ha measured 15 days post compound treatment under green house conditions; format: functional; conditions: 360 h, read-out: GI; how it was run: as §1
[9] = tested on: Eclipta prostrata; assay: Post-emergence herbicidal activity against Eclipta prostrata assessed as growth inhibition at 75 g ai/ha measured 15 days post compound treatment under green house conditions; format: functional; conditions: 360 h, read-out: GI; how it was run: as §1
[10] = tested on: Chenopodium album; assay: Post-emergence herbicidal activity against Chenopodium album assessed as growth inhibition at 75 g ai/ha measured 15 days post compound treatment under green house conditions; format: functional; conditions: 360 h, read-out: GI; how it was run: as §1
[11] = tested on: Rumex acetosa; assay: Post-emergence herbicidal activity against Rumex acetosa assessed as growth inhibition at 150 g ai/ha measured 15 days post compound treatment under green house conditions; format: functional; conditions: 360 h, read-out: GI; how it was run: as §1
[12] = tested on: Cyperus iria; assay: Post-emergence herbicidal activity against Cyperus iria assessed as growth inhibition at 37.5 g ai/ha measured 15 days post compound treatment under green house conditions; format: functional; conditions: 360 h, read-out: GI; how it was run: as §1
[13] = tested on: Galium aparine; assay: Post-emergence herbicidal activity against Galium aparine assessed as growth inhibition at 150 g ai/ha measured 15 days post compound treatment under green house conditions; format: functional; conditions: 360 h, read-out: GI; how it was run: as §1
[14] = tested on: Rumex acetosa; assay: Post-emergence herbicidal activity against Rumex acetosa assessed as growth inhibition at 75 g ai/ha measured 15 days post compound treatment under green house conditions; format: functional; conditions: 360 h, read-out: GI; how it was run: as §1
[15] = tested on: Cerastium arvense; assay: Post-emergence herbicidal activity against Cerastium arvense assessed as growth inhibition at 150 g ai/ha measured 15 days post compound treatment under green house conditions; format: functional; conditions: 360 h, read-out: GI; how it was run: as §1
[16] = tested on: Amaranthus retroflexus; assay: Post-emergence herbicidal activity against Amaranthus retroflexus assessed as growth inhibition at 75 g ai/ha measured 15 days post compound treatment under green house conditions; format: functional; conditions: 360 h, read-out: GI; how it was run: as §1
[17] = tested on: Galium aparine; assay: Post-emergence herbicidal activity against Galium aparine assessed as growth inhibition at 37.5 g ai/ha measured 15 days post compound treatment under green house conditions; format: functional; conditions: 360 h, read-out: GI; how it was run: as §1
[18] = tested on: Polygonum humifusum; assay: Post-emergence herbicidal activity against Polygonum humifusum assessed as growth inhibition at 75 g ai/ha measured 15 days post compound treatment under green house conditions; format: functional; conditions: 360 h, read-out: GI; how it was run: as §1
[19] = tested on: Cerastium arvense; assay: Post-emergence herbicidal activity against Cerastium arvense assessed as growth inhibition at 37.5 g ai/ha measured 15 days post compound treatment under green house conditions; format: functional; conditions: 360 h, read-out: GI; how it was run: as §1
[20] = tested on: Cyperus iria; assay: Post-emergence herbicidal activity against Cyperus iria assessed as growth inhibition at 75 g ai/ha measured 15 days post compound treatment under green house conditions; format: functional; conditions: 360 h, read-out: GI; how it was run: as §1
[21] = tested on: Cerastium arvense; assay: Post-emergence herbicidal activity against Cerastium arvense assessed as growth inhibition at 75 g ai/ha measured 15 days post compound treatment under green house conditions; format: functional; conditions: 360 h, read-out: GI; how it was run: as §1
[22] = tested on: Polygonum humifusum; assay: Post-emergence herbicidal activity against Polygonum humifusum assessed as growth inhibition at 150 g ai/ha measured 15 days post compound treatment under green house conditions; format: functional; conditions: 360 h, read-out: GI; how it was run: as §1
[23] = tested on: Chenopodium album; assay: Post-emergence herbicidal activity against Chenopodium album assessed as growth inhibition at 37.5 g ai/ha measured 15 days post compound treatment under green house conditions; format: functional; conditions: 360 h, read-out: GI; how it was run: as §1
[24] = tested on: Echinochloa crus-galli; assay: Post-emergence herbicidal activity against Echinochloa crus-galli (barnyard grass) assessed as growth inhibition at 150 g ai/ha measured 15 days post compound treatment under green house conditions; format: functional; conditions: 360 h, read-out: GI; how it was run: as §1
[25] = tested on: Polygonum humifusum; assay: Post-emergence herbicidal activity against Polygonum humifusum assessed as growth inhibition at 37.5 g ai/ha measured 15 days post compound treatment under green house conditions; format: functional; conditions: 360 h, read-out: GI; how it was run: as §1
[26] = molecular target: T1, Acetolactate synthase, chloroplastic (Arabidopsis thaliana, UniProt P17597)
T1 sequence (P17597 whole entry): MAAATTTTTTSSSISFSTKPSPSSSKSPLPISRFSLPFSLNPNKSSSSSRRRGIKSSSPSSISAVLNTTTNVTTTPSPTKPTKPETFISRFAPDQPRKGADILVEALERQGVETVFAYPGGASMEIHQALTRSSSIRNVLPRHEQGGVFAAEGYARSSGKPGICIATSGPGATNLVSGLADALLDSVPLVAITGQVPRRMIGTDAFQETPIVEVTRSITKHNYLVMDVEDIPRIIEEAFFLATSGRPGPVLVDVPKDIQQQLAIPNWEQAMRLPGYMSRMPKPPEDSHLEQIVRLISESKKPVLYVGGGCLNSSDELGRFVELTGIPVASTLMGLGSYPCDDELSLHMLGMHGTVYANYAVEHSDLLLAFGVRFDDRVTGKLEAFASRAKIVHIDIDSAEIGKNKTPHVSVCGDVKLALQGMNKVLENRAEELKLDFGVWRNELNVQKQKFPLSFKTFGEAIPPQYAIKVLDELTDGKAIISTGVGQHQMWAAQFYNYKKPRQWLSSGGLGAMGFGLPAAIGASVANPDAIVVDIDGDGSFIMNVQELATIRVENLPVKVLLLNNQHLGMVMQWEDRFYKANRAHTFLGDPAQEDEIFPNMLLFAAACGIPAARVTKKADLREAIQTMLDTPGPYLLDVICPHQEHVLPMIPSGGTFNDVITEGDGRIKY

[27] = tested on: Cyperus iria; assay: Post-emergence herbicidal activity against Cyperus iria assessed as growth inhibition at 150 g ai/ha measured 15 days post compound treatment under green house conditions; format: functional; conditions: 360 h, read-out: GI; how it was run: as §1
[28] = tested on: Brassica juncea; assay: Post-emergence herbicidal activity against Brassica juncea assessed as growth inhibition at 150 g ai/ha measured 15 days post compound treatment under green house conditions; format: functional; conditions: 360 h, read-out: GI; how it was run: as §1
[29] = tested on: Digitaria sanguinalis; assay: Post-emergence herbicidal activity against Digitaria sanguinalis (hairy crabgrass) assessed as growth inhibition at 150 g ai/ha measured 15 days post compound treatment under green house conditions; format: functional; conditions: 360 h, read-out: GI; how it was run: as §1

COC(=O)c1cccc(Cl)c1NS(=O)(=O)c1nc2nc(OC)ccn2n1
< 50%: inhibition of growth at 150 g/ha [2] | inhibition of growth at 150 g/ha [29]
≥ 80%: inhibition of growth at 150 g/ha [3] | inhibition of growth at 37.5 g/ha [4] | inhibition of growth at 37.5 g/ha [6] | inhibition of growth at 75 g/ha [9] | inhibition of growth at 150 g/ha [11] | inhibition of growth at 75 g/ha [14] | inhibition of growth at 75 g/ha [16] | inhibition of growth at 37.5 g/ha [17] | inhibition of growth at 37.5 g/ha [19] | inhibition of growth at 75 g/ha [21] | inhibition of growth at 37.5 g/ha [23]
1610 nM: Ki [26]
≥ 90%: inhibition of growth at 150 g/ha [5] | inhibition of growth at 150 g/ha [7] | inhibition of growth at 75 g/ha [8] | inhibition of growth at 75 g/ha [10] | inhibition of growth at 150 g/ha [13] | inhibition of growth at 150 g/ha [15] | inhibition of growth at 150 g/ha [28]
50%: inhibition of growth at 37.5 g/ha [1] | inhibition of growth at 37.5 g/ha [12] | inhibition of growth at 75 g/ha [18] | inhibition of growth at 75 g/ha [20] | inhibition of growth at 150 g/ha [22] | inhibition of growth at 150 g/ha [24] | inhibition of growth at 37.5 g/ha [25] | inhibition of growth at 150 g/ha [27]
